According to ChEMBL document CHEMBL4342506 (ACS Med Chem Lett, 2020):
Active and inactive are the calls of the source. The calls are words filed in the database; no cut-off is given here.

Legend:
[1] = Metabolic stability in human liver microsomes at 200 uM incubated for 24 hrs by HPLC-MS analysis; format: ADME, Microsome
Procedure, shortened: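 Compound was incubated with pooled human liver microsomes without NADPH for up to 24 h to assess NADPH-independent metabolism; mean ± SD, n = 3.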

[2] = Stability in human serum at 200 uM incubated for 24 hrs by HPLC-MS analysis; format: ADME, cell-free
Procedure, shortened: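 Compound was incubated in human serum at 37 °C and followed over 24 h.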

[3] = Metabolic stability in human liver microsome assessed as half life at 200 uM in presence of NADPH incubated for 24 hrs by HPLC-MS analysis; format: ADME; conditions: liver microsomes
[4] = test system: BEAS-2B; experiment: Cytoprotective activity in human BEAS2B cells assessed as reduction in HNE-induced cell death incubated for 24 hrs by MTT assay; format: functional, cell-based
Procedure, shortened: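 BEAS-2B bronchial epithelial cells were cotreated with compound and 100 nM HNE for 24 h, and viability was read with MTT reagent.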

[5] = test system: BEAS-2B; experiment: Upregulation of IL-1beta in human BEAS2B cells incubated for 3 hrs by RT-qPCR analysis
[6] = biological target: T1, Neutrophil elastase (Homo sapiens, UniProt P08246); experiment: Inhibition of human neutrophil elastase using N-(OMe-succinyl)-Ala-Ala-Pro-Val-p-nitroanilide as substrate incubated for 15 mins followed by substrate addition and measured for every 30 sec for 30 mins by spectrophotometry
T1 sequence (P08246 whole entry): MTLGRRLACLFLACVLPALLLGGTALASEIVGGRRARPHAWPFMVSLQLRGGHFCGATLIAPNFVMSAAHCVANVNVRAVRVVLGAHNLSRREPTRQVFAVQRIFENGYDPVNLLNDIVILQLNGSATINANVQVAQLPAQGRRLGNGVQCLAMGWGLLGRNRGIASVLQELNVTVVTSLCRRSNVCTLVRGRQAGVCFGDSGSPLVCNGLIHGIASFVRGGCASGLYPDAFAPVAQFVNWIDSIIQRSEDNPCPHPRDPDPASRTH

Stability [1]	Stability [2]	half-life at 200 µM [3] [h]	IC50 [6] [nM]	Compound	EC50 [4] [nM]	Activity [5]
Stable	Stable	2	–	C/C=C1\NC(=O)[C@@H](NC(=O)[C@H](CCC(N)=O)NC(=O)CCCCC)[C@@H](C)OC(=O)[C@H](C(C)C)NC(=O)[C@H](Cc2ccc(O)cc2)N(C)C(=O)[C@H](Cc2ccccc2)N2C(=O)[C@H](CC[C@H]2O)NC1=O [LYNGBYASTATIN 7]	20	Active
–	–	–	10000	C/C=C1\NC(=O)[C@@H](NC(C)=O)[C@@H](C)OC(=O)[C@H](C(C)C)NC(=O)[C@H](Cc2ccc(O)cc2)N(C)C(=O)[C@H](Cc2ccccc2)N2C(=O)[C@H](CC[C@H]2O)NC1=O	–	–
–	–	–	103	C/C=C1\NC(=O)[C@@H](NC(=O)[C@H](CCC(N)=O)NC(=O)CC2CCCCC2)[C@@H](C)OC(=O)[C@H](C(C)C)NC(=O)[C@H](Cc2ccc(O)cc2)N(C)C(=O)[C@H](Cc2ccccc2)N2C(=O)[C@H](CC[C@H]2O)NC1=O	91	Active
–	–	–	> 10000	C/C=C1\NC(=O)[C@@H](NC(=O)OC(C)(C)C)[C@@H](C)OC(=O)[C@H](C(C)C)NC(=O)[C@H](Cc2ccc(O)cc2)N(C)C(=O)[C@H](Cc2ccccc2)N2C(=O)[C@H](CC[C@H]2O)NC1=O	–	–
–	–	–	197	C/C=C1\NC(=O)[C@@H](NC(=O)[C@H](CCC(N)=O)NC(=O)CN2CCOCC2)[C@@H](C)OC(=O)[C@H](C(C)C)NC(=O)[C@H](Cc2ccc(O)cc2)N(C)C(=O)[C@H](Cc2ccccc2)N2C(=O)[C@H](CC[C@H]2O)NC1=O	185	inactive
